In ChEMBL document CHEMBL4513216, “Probing the Open Global Health Chemical Diversity Library for Multistage-Active Starting Points for Next-Generation Antimalarials” (ACS Infect Dis, 2020):

Assay: Toxicity liver stage against HepG2, at 10uM
Type: cell-based
Parameters: test concentration 10 uM, cell line HepG2-A16-CD81EGFP
Details: human, HepG2-A16-CD81EGFP cells; read-out: INHIBITION
In short: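 Uninfected HepG2-A16-CD81EGFP cells, 3 × 10^3 per well, 1536-well, plated on prespotted compound at 10 μM final, parasite-free screening media added to match infected plates; puromycin 10 μM positive, DMSO 0.5% negative; run in parallel with 48 h PbLuc assay at 37 °C, 5% CO2; viability by CellTiter-Glo luminescence, normalized to controls.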

First: N#Cc1c(F)cccc1N1CCC(NS(=O)(=O)c2cccs2)CC1
Second: CN(C)C(C(=O)N1CCC(C#N)CC1)c1ccccc1F (stereo not given)
The cytotoxicity at 10 µM of the first is lower: -7.39% for the first, -3.59% for the second.

First: COc1cc(CNCC(O)c2ccc(F)c(F)c2)cc2c1OCO2 (stereo not given)
Second: Cc1noc(C)c1CN(C)C(=O)NCCOc1ccc(F)cc1F
The cytotoxicity at 10 µM of the first is lower: -8.28% for the first, -0.0414% for the second.

Going from COC(=O)[C@H](CC(C)C)NC(=O)c1snnc1-c1ccc(OC)cc1 to CCn1c(=O)nc(N)c2c(-c3ccc(OC)cc3)csc21, the cytotoxicity at 10 µM falls from 10.1% to -32.8%.

First: Cc1oncc1C(=O)N1CCC2(C1)CN(c1cccnc1)C(=O)CN2C (stereo not given)
Second: Cc1ccccc1N1CCN(C(=O)Cn2ccnc2)CC1=O
The cytotoxicity at 10 µM of the first is lower: -5.26% for the first, -1.86% for the second.

Going from Cc1ccc(-c2noc(C3CCN3C(=O)c3ccn(C)n3)n2)s1 (stereo not given) to CCc1cnc(CNc2ccc(C(=O)N3CCCC(C)C3)cc2C)o1 (stereo not given), the cytotoxicity at 10 µM falls from 3.56% to -3.58%.

First: CN1C[C@@H](C(=O)NC2CCCC2)[C@@]2(COc3ccc(F)cc3C2=O)C1
Second: Cc1ccc(CN2CC[C@H]3OCC[C@@H](C(=O)NC4CC4)[C@@H]3C2)o1
The cytotoxicity at 10 µM of the first is lower: 2.1% for the first, 5.81% for the second.

Going from CCN1CCC(N2CCC(c3nc(C)cc(C)n3)C2)CC1 (stereo not given) to CC(=O)N1CCC(c2cncc(N3CCC(O)C3)n2)CC1 (stereo not given), the cytotoxicity at 10 µM rises from 5.15% to 5.57%.

First: CN(C)S(=O)(=O)N1CCCC(C)(c2ncc(C(N)=O)s2)C1 (stereo not given)
Second: CNC(=O)[C@@]12CCO[C@@H]1CCN(S(=O)(=O)c1cccnc1)C2
The cytotoxicity at 10 µM of the first is higher: -2.36% for the first, -3.3% for the second.

Compared with Cn1cc(CN2CCOC(c3cccc(-c4cccc(F)c4)n3)C2)cn1 (stereo not given), COc1cccc(N2CCN(Cc3ccc4occc4c3)CC2=O)c1 is higher in cytotoxicity at 10 µM: -11.1% for the first, 24% for the second.

Compared with Oc1cc(-c2cccs2)nc(C2CCCN(CC3=CCCOC3)C2)n1 (stereo not given), Cc1ccc(CN2CCCC(c3nnc(CN4CCCCC4)n3C)C2)s1 (stereo not given) is higher in cytotoxicity at 10 µM: -5.56% for the first, -2.46% for the second.

Compared with CCOC(C)C(=O)Nc1ccnn1-c1ccccc1C (stereo not given), Cc1ccccc1C(=O)NCc1ccnc(N(C)C)c1 is lower in cytotoxicity at 10 µM: -7.89% for the first, -8.84% for the second.

Compared with CC(C)c1n[nH]c(C2CN(Cc3ncc[nH]3)CCO2)n1 (stereo not given), CC(C)(C)c1n[nH]c(C2CN(C(=O)CCc3cscn3)CCO2)n1 (stereo not given) is lower in cytotoxicity at 10 µM: 1.95% for the first, -17.3% for the second.

First: Cc1nn(CC(C)C)c(C)c1CC(=O)N1CCCC(CNS(C)(=O)=O)C1 (stereo not given)
Second: Cc1ccc(C(=O)N2CCCC(n3cccn3)C2)cc1S(C)(=O)=O (stereo not given)
The cytotoxicity at 10 µM of the first is higher: 0.246% for the first, -4.63% for the second.

Going from COCCNC(=O)CN(C)CCn1nc2ccccn2c1=O to CN(C)CC(=O)N1Cc2nc(C(=O)NCc3ccccc3)oc2C1, the cytotoxicity at 10 µM rises from -156% to -81.5%.

Compared with CC(c1nc(C(C)(C)C)no1)N1CCN(c2ccc(C#N)cn2)CC1 (stereo not given), Cc1csc(N2CCN(Cc3cnc4c(c3)c(C)nn4C)CC2)n1 is lower in cytotoxicity at 10 µM: 3.84% for the first, -0.54% for the second.

Compared with COC(=O)NCCC(=O)NCC1(c2cccc(Cl)c2)CC1, O=C(NCCCc1nc(=O)[nH][nH]1)Nc1ccc(Cl)cc1 is lower in cytotoxicity at 10 µM: -4.31% for the first, -54.9% for the second.

First: Cc1cccc(C(=O)N2CCCN(CCc3scnc3C)CC2)c1
Second: O=C(CCc1cc2n(n1)CCCN(CCc1ccccc1)C2)NC1CC1
The cytotoxicity at 10 µM of the first is lower: -2.52% for the first, 12% for the second.

First: CS(=O)(=O)Cc1ccc(NC(=O)c2cccnc2)cc1F
Second: CS(=O)(=O)c1ccc(NC(=O)NCc2ccc3c(c2)CCC3)cn1
The cytotoxicity at 10 µM of the first is higher: -1.53% for the first, -4.92% for the second.

First: Cn1cc(NC(=O)Nc2ccc3c(c2)OCO3)cn1
Second: COc1ccc([C@@H]2CN(Cc3cccnc3N)C[C@H]2NC(C)=O)cc1
The cytotoxicity at 10 µM of the first is lower: -0.37% for the first, 0.0652% for the second.

Going from COCCC(=O)Nc1nccn1Cc1ccc(Br)cc1 to CN(C)CC1CN(Cc2ccc(F)cc2)Cc2nccn2C1 (stereo not given), the cytotoxicity at 10 µM falls from -47.2% to -71.1%.

Compared with Cc1ccc(C(=O)N(C)CCNS(C)(=O)=O)cc1Br, CCC[C@H]1CN(S(C)(=O)=O)C[C@@H]1NC(=O)c1ccc(COC)cc1 is higher in cytotoxicity at 10 µM: -45.8% for the first, 1.1% for the second.

First: COc1cc(OC)c(CNC(=O)NCC(=O)N2CCCC2)c(OC)c1
Second: CNC(=O)C(C)(C)NC(=O)c1cc(OCC2CCC2)cc(C(=O)OC)c1
The cytotoxicity at 10 µM of the first is higher: 10.4% for the first, -8.97% for the second.

First: Cc1nc(C)n(CC2CCCN(CCc3ccncc3)C2)n1 (stereo not given)
Second: CN(C)Cc1nnc(C2CCCN(c3ncccc3F)C2)n1C (stereo not given)
The cytotoxicity at 10 µM of the first is lower: -23% for the first, 7.36% for the second.

Going from CNC(=O)[C@H]1C[C@@H]2CN(C(=O)c3cnc(C)cn3)C[C@@H]2N1C to CC(C)=CCN1CCN(Cc2nccn2C)[C@H]2CS(=O)(=O)C[C@H]21, the cytotoxicity at 10 µM rises from -108% to -2.76%.

First: CCN1CCc2nc(N3CCOCC3)nc(NC(C)C)c2C1
Second: CCN(CC)C(=O)CN1CCc2nc(C3CCNCC3)nc(NC)c2C1
The cytotoxicity at 10 µM of the first is lower: -112% for the first, -5.46% for the second.

Compared with Cc1nccn1CCCn1c(=O)cnc2ccccc21, c1ccc2c(c1)nnn2CCCNC1CCOC2(CCOCC2)C1 (stereo not given) is lower in cytotoxicity at 10 µM: 1.53% for the first, -4.66% for the second.

First: CCCc1cc(C(=O)N(Cc2cccnc2)C[C@@H]2CCC(=O)N2)no1
Second: COc1cc(CN(C(=O)Nc2cccnc2OC)C2CC2)ccc1O
The cytotoxicity at 10 µM of the first is higher: 6.82% for the first, -2.14% for the second.

Going from O=C(O)CCc1cn(C2CCN(c3ncccc3Cl)CC2)nn1 to COCCOC1CCN(C(C(=O)O)c2ccc(F)c(Cl)c2)CC1 (stereo not given), the cytotoxicity at 10 µM rises from -49.3% to 9.84%.

Compared with Cc1[nH]c(-c2ccccc2)nc1C(=O)N1CC[C@H](CO)[C@@H](O)C1, CN(Cc1coc(-c2ccccc2)n1)C1CCCN(c2cccnn2)C1 (stereo not given) is lower in cytotoxicity at 10 µM: 76.5% for the first, -14% for the second.

First: Cc1nsc(NC(=O)N2CCc3sccc3C2)n1
Second: Cc1noc(CN2CCN(Cc3cccs3)CC2)n1
The cytotoxicity at 10 µM of the first is higher: 18.5% for the first, -6.23% for the second.

First: Cc1oc(-c2ccoc2)nc1CN1CCCCC1CCn1cccn1 (stereo not given)
Second: COCc1nc(C(=O)N2CCCCC2Cn2cccn2)cs1 (stereo not given)
The cytotoxicity at 10 µM of the first is higher: -3.65% for the first, -19.1% for the second.

First: CCNC(=O)[C@@H]1C[C@@H](N)CN1Cc1ccc(-c2ccccc2C#N)o1
Second: CN1CCOC(CNC(=O)Cc2ccccc2F)C1 (stereo not given)
The cytotoxicity at 10 µM of the first is lower: -50.1% for the first, -3.87% for the second.

First: CN1CCC(N(C)CCC(=O)N2CCC(OCc3ccccc3)CC2)C1 (stereo not given)
Second: O=C(c1ccco1)N1CC[C@@H]2O[C@H](COCCN3CCCC3)CC[C@@H]21
The cytotoxicity at 10 µM of the first is higher: -6.35% for the first, -100% for the second.

First: CC(C)c1nnc(CN2CCCC3(CC2)CN(C)C(=O)O3)o1 (stereo not given)
Second: Cn1cnc(S(=O)(=O)NCCCN2CCCCCC2)c1Cl
The cytotoxicity at 10 µM of the first is higher: -1.52% for the first, -9.53% for the second.

First: CCc1nc(C)c(CN2CCOC(Cc3ccccc3Cl)C2)[nH]1 (stereo not given)
Second: CC(C)(C)c1cc(CN2CCOC(CCc3ccccc3)C2)n[nH]1 (stereo not given)
The cytotoxicity at 10 µM of the first is higher: -0.527% for the first, -5.34% for the second.

Compared with Cc1cc(-c2cc(C3CCOC3)c(C#N)c(N)n2)ccc1Cl (stereo not given), COc1ccc(-c2cc(C3CCNCC3)ccn2)cc1 is higher in cytotoxicity at 10 µM: -0.611% for the first, 0.288% for the second.

First: O=S1(=O)COCCN1CCCOc1ccc(F)cc1
Second: Cc1cccc(=O)n1CCC(=O)N1CCC2(CC1)OCCCC2O (stereo not given)
The cytotoxicity at 10 µM of the first is higher: 3.57% for the first, -1.95% for the second.

Going from COc1ccc(-c2n[nH]cc2CN(C)Cc2nnc(C)o2)c(F)c1 to O=C(CCc1cccc(F)c1F)N1CCCC(n2cncn2)C1 (stereo not given), the cytotoxicity at 10 µM falls from -3.01% to -20.2%.

First: COCc1ccc(C(=O)NCCCNc2ccc(C(F)(F)F)cn2)cc1
Second: Cc1[nH]ncc1C(=O)N1CCCC(c2cc(C(F)(F)F)[nH]n2)C1 (stereo not given)
The cytotoxicity at 10 µM of the first is higher: 2.13% for the first, -7.2% for the second.

Compared with CC1CCCCN1C(=O)CN1CCN(c2ccc3nncn3n2)CC1 (stereo not given), Cc1cccc(COC[C@@H]2CC[C@H]3[C@H](CCN3C(=O)CC3CC3)O2)n1 is lower in cytotoxicity at 10 µM: 1.48% for the first, -64.8% for the second.
